We go through 19 compounds from ChEMBL document CHEMBL3286364, “Ligand efficiency driven design of new inhibitors of Mycobacterium tuberculosis transcriptional repressor EthR using fragment growing, merging, and linking approaches” (J Med Chem, 2014).

Data set [1] concerns Mycobacterium tuberculosis. In words: Antimicrobial activity against Mycobacterium tuberculosis H37Rv expressing GFP infected in mouse RAW264.7 cells assessed as concentration required to potentiate 0.1 ug/ml […] to inhibit microbial growth by 50% by fluorescence assay. The class given is functional, organism-based. A digest of the protocol:
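RAW264.7 macrophages infected with H37Rv-GFP at MOI 1:1 for 2 h at 37 °C with shaking. Extracellular bacilli killed with amikacin (20 μM, 1 h). Infected cells added to compound serial dilutions (ten 2-fold) with ethionamide fixed at 0.1 μg/mL, 5 days at 37 °C, 5% CO2. SYTO 60 stained; confocal imaging gives percent infected cells and cell number. Two replicates averaged.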

Data set [2] relates to Mycobacterium tuberculosis. Kind of data set: Binding affinity to Mycobacterium tuberculosis EthR assessed as change in melting temperature at 20 uM by thermal shift assay. A digest of the protocol:
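Protein unfolding tracked with SYPRO Orange in a real-time PCR instrument. Ligand at 20 μM in EthR buffer (10 mM Tris/HCl, 300 mM NaCl, 0.1 mM EDTA, pH 7.5). Heated 37 to 85 °C at 0.04 °C/s, fluorescence read at Ex/Em 465/510 nm. ΔTm taken as the holo minus apo melting temperature.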

Data set [3] in a line: Inhibition of Mycobacterium tuberculosis EthR assessed as inhibition of EthR-DNA interaction after 3 mins by SPR assay. A digest of the protocol: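 106-bp biotinylated ethA/ethR intergenic DNA immobilised on a streptavidin chip (about 75 RU). An irrelevant 113-bp bla fragment in the reference channel; signal taken as the channel difference. Preincubated 5 min at 37 °C, injected at 20 μL/min for 3 min at 25 °C. Response read at end of injection; IC50 from dose-response.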

The nature of data set [4]: Solubility in PBS at pH 7.4 after 24 hrs by LC-MS/MS analysis. The class given is physicochemical. A digest of the protocol: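 10 mM DMSO stock diluted 1:50 into PBS pH 7.4 or MeOH. Shaken 24 h at room temperature, centrifuged, filtered (0.45 μm), diluted tenfold in MeOH. Analysed by LC-MS/MS (SIM or MRM). Solubility from the PBS/MeOH ratio of mass signal areas.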

Each structure is given as a SMILES string. A value given as a limit tells only on which side of the number the result lay.

`Cc1nc(-c2ccc(S(=O)(=O)NCCCC(F)(F)F)cc2)cs1`: the EC50 – broadly, the concentration needed to bring the measured effect to its halfway point – in data set [1] is more than 2.5 µM. In addition, the ΔTm (as a rule, the shift of the melting midpoint relative to a reference) in data set [2] is 6.6 °C.
In the case of `CCCCOc1ccc(S(=O)(=O)NCCC(C)C)cc1`, in data set [1], the EC50 was more than 10 µM. Further, in data set [2], the ΔTm is 3.6 °C.
As to `Cc1nc(-c2ccc(S(=O)(=O)NCCC(C)C)cc2)cs1`, the EC50 in data set [1] is 5.7 µM. In data set [2], the shift in melting temperature (ΔTm) is 6.1 °C. In addition, the IC50 (as a rule, the point on the concentration scale where inhibition reaches its midpoint) in data set [3] worked out at 4.9 µM. In data set [4], the solubility (as a rule, the dissolved amount per volume that the medium holds) at 24 h is 6.6 µg/mL.
On to `CCOC(=O)c1ccc(S(=O)(=O)NCCC(C)C)cc1`, for which, in data set [1], the EC50 was 10 µM. In data set [2], the ΔTm was found to be 4.3 °C.
For `O=C(NCCC(F)(F)F)c1ccc(C#CCNS(=O)(=O)c2ccccc2)cc1`, the EC50 in data set [1] was 0.23 µM. Besides, the ΔTm in data set [2] came out at 4.2 °C. The IC50 in data set [3] came out at 3.9 µM. In data set [4], this compound gave a solubility at 24 h of 3 µg/mL.
`Cc1nc(-c2ccc(S(=O)(=O)NCCC(C)(C)C)cc2)cs1`: the EC50 in data set [1] is more than 20 µM. Besides, the shift in melting temperature (ΔTm) in data set [2] came to 2.3 °C.
For `CC(C)CCNS(=O)(=O)c1ccc(-n2cccn2)cc1`, in that order: more than 10 µM and 1.9 °C.
For `CCCS(=O)(=O)NCc1nc(-c2ccc(C(=O)NCCC(F)(F)F)cc2)cs1`, the EC50 in data set [1] stood at 0.32 µM. Also, in data set [2], the ΔTm stood at 6.6 °C. Further, in data set [3], the IC50 came out at 0.56 µM. The same compound gave a solubility at 24 h in data set [4] of 1.3 µg/mL.
Turning to `Cc1nc(-c2ccc(S(=O)(=O)NCC(F)(F)F)cc2)cs1`, in data set [1], the EC50 was found to be 7.9 µM. Also, the ΔTm in data set [2] is 6.3 °C.
Consider `CC(C)CCNS(=O)(=O)c1ccc(I)cc1`, for which, in data set [1], the concentration for a half-maximal effect (EC50) is more than 10 µM. Besides, the ΔTm in data set [2] was determined as 1.9 °C.
Turning to `CC(C)CCNS(=O)(=O)c1ccc(N2CCCC2=O)cc1`, the concentration giving a half-maximal response (EC50) in data set [1] is more than 10 µM. In data set [2], the ΔTm amounted to 0.6 °C.
In the case of `C#CCNS(=O)(=O)c1ccc(I)cc1`, the EC50 in data set [1] was more than 10 µM. The ΔTm in data set [2] stood at 0.1 °C. In addition, the IC50 in data set [3] was found to be 160 µM. The compound also showed a solubility at 24 h in data set [4] of more than 200 µM.
Regarding `CC(C)CCNS(=O)(=O)c1ccc(-c2cnco2)cc1`, the EC50 in data set [1] was more than 10 µM. In addition, the ΔTm in data set [2] was 1.2 °C.
With `Cc1nc(-c2ccc(S(=O)(=O)NCCC(F)(F)F)cc2)cs1`, the EC50 in data set [1] came out at 0.29 µM. Moreover, the thermal shift (ΔTm) in data set [2] stood at 8.5 °C. Also, in data set [3], the IC50 turned out to be 0.55 µM. The compound further displayed a solubility at 24 h in data set [4] of 14.5 µg/mL.
Take `CC(C)CCNS(=O)(=O)c1ccc(-c2ccc(F)cc2)cc1`: the EC50 in data set [1] was more than 10 µM. Besides, the thermal shift (ΔTm) in data set [2] came out at 2.2 °C.
For `COc1ccc(-c2ccc(S(=O)(=O)NCCC(C)C)cc2)cc1`, in that order: more than 10 µM and 3.7 °C.
For `CC(C)CCNS(=O)(=O)c1ccc(CCC(C)C)cc1`, in that order: 6.3 µM and 3.2 °C.
Regarding `CC(=O)Nc1ccc(-c2ccc(S(=O)(=O)NCCC(C)C)cc2)cc1`, in data set [1], the EC50 is more than 10 µM. Besides, in data set [2], the ΔTm was 2 °C.
As to `Cc1nc(-c2ccc(C(=O)NCCC(F)(F)F)cc2)cs1`, the EC50 in data set [1] was determined as 0.08 µM. Also, the ΔTm in data set [2] is 11.2 °C. Besides, in data set [3], the IC50 was 0.4 µM. In data set [4], the solubility at 24 h came out at 14.7 µg/mL.
